{"source": "paper PMC5444390", "about": "(Journal of medicinal chemistry, 2016)", "key": {"[1]": {"test_system": "Hsp90 client proteins (EGFR, Her2, C-Raf) and Hsp90 in A549 cells", "assay": "Western blot for Hsp90 client proteins and Hsp90, A549 lysates", "format": "cell-based", "settings": "for Hsp90 client levels: A549, 12 or 24 h", "summary_of_the_method": "(§1)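 MCF7 (Advanced DMEM/F12, 2 mM L-glutamine) or A549 (F12K) cells, with 10% FBS and pen/strep at 37 °C, 5% CO2. […] M-PER lysates with protease/phosphatase inhibitors, 15 µg protein on reducing 10% gels, PVDF, HRP-chemiluminescence.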"}, "[2]": {"test_system": "MAPK pathway (EGFR, C-Raf, MEK, ERK, p-MEK, p-ERK) in A549 cells", "assay": "Western blot for MAPK pathway proteins, p-MEK and p-ERK, A549 lysates", "format": "cell-based"}, "[3]": {"test_system": "A549 lung cancer cell line", "settings": "cited from earlier work"}, "[4]": {"test_system": "Her3 and wild-type B-Raf in A549 cells", "assay": "Western blot for Her3 and wild-type B-Raf", "format": "cell-based", "settings": "for Her3 and wild-type B-Raf levels, control compounds: A549, 12 and 24 h, five-times the reported IC50", "summary_of_the_method": "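Cells harvested in cold PBS, lysed in M-PER with protease/phosphatase inhibitors, 15 µg protein resolved on reducing 10% gels, transferred to PVDF, immunoblotted for Her3 and B-Raf, HRP-chemiluminescent detection.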"}, "[5]": {"test_system": "p-Akt and total Akt in A549 cells", "assay": "Western blot for p-Akt and total Akt, A549 lysates", "format": "cell-based", "settings": "A549, 2 to 12 h (Supplementary Figure 2)"}, "[6]": {"test_system": "Hsp90 luciferase refolding activity in PC3-MM2 cells", "assay": "Luciferase refolding assay", "format": "cell-based", "settings": "0–100 μM, 1 h", "summary_of_the_method": "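Heat-denatured luciferase: luciferase-expressing PC3-MM2 cells were heated 8–12 min at 50 °C in DMEM until luminescence was 1% of initial. They were added (60,000 cells/100 µL final) to test compound, 0–100 µM, 1% DMSO final, and incubated 1 h. Luciferin/CoA/ATP reagent (tricine pH 7.8) was added and luminescence read immediately (0.5 s). Refolding was normalized to 1% DMSO = 100%. Triplicate concentrations, dose-response curves.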"}, "[7]": {"target": "wild type B-Raf / c-Raf heterodimer in A549 cells (Homo sapiens, UniProt P15056)", "sequence (P15056 whole entry, one chain of several)": "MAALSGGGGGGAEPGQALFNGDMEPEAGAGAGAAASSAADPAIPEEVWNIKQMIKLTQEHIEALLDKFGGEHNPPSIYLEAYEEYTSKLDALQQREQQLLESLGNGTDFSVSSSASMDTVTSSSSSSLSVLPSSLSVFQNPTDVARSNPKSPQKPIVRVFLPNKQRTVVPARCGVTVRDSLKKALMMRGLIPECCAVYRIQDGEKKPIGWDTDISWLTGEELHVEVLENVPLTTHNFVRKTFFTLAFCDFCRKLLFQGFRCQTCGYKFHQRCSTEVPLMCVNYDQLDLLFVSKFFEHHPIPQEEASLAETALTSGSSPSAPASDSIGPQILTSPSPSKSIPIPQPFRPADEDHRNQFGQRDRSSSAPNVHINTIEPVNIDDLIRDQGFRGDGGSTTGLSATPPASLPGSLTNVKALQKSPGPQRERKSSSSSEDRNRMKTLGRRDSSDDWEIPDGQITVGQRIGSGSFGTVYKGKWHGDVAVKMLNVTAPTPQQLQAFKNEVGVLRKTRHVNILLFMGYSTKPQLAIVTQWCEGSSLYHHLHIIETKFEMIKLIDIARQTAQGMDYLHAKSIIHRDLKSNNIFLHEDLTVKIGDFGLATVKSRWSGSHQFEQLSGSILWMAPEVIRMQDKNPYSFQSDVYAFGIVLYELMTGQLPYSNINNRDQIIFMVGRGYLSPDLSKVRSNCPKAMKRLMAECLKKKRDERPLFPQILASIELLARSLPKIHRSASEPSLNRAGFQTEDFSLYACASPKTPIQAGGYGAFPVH", "assay": "Co-immunoprecipitation of B-Raf, A549 lysates", "format": "cell-based", "settings": "A549, 24 h, five-times IC50"}, "[8]": {"test_system": "A549 lung cancer cell line", "assay": "Anti-proliferation", "format": "cell-based", "settings": "0.15 μM versus 1.7 μM"}, "[9]": {"test_system": "Hsp90 client proteins (EGFR, Her2, C-Raf) and Hsp90 in MCF7 cells", "assay": "Western blot for Hsp90 client proteins and Hsp90, MCF7 lysates", "format": "cell-based", "settings": "MCF7, 12 h", "summary_of_the_method": "as §1"}, "[10]": {"test_system": "Hsp90 client proteins and Hsp90", "assay": "Western blot for clients and Hsp90 with geldanamycin", "format": "cell-based", "settings": "Supplementary Figure 1"}, "[11]": {"settings": "A549, 750 nM, 2 to 12 h, vs vehicle"}}, "note": "pIC50: −log10 of the molar value.", "data": [{"smiles": "COc1ccc(NC(=O)Nc2cc3ccc(OC4CCN(C)CC4)c(C)c3oc2=O)cc1-c1ccccc1", "note": "[Compound 4, 1-(6-methoxy-[1,1′-biphenyl]-3-yl)-3-(8-methyl-7-((1-methylpiperidin-4-yl)oxy)-2-oxo-2H-chromen-3-yl)urea]", "values": [{"measurement": "Hsp90 client levels", "setting": "[1]; five-times IC50", "result": "did not result in decreased client levels"}, {"measurement": "p-MEK and pERK levels", "setting": "[2]; A549, 12 h, five-times IC50, vs vehicle", "result": "decreased"}, {"measurement": "p-MEK and p-ERK levels", "setting": "[2]; A549, 24 h, five-times IC50", "result": "reestablished"}]}, {"smiles": "N#Cc1c(Oc2ccc(F)c(NC(=O)Cc3cccc(C(F)(F)F)c3)c2)ccc2nc(NC(=O)C3CC3)sc12", "note": "[TAK-632]", "values": [{"measurement": "pIC50", "setting": "[3]; read-out: IC50 value against A549 (reported), A549 lung cancer cell line", "result": 5.77}, {"measurement": "Her3 and wild-type B-Raf levels, control compounds", "setting": "[4]", "result": "remained unaffected"}]}, {"smiles": "COc1cccc(-c2cc(NC(=O)Nc3cc4ccc(OC5CCN(C)CC5)c(C)c4oc3=O)ccc2OC)c1", "note": "[Compound 2, 1-(3′,6-dimethoxy-[1,1′-biphenyl]-3-yl)-3-(8-methyl-7-((1-methylpiperidin-4-yl)oxy)-2-oxo-2H-chromen-3-yl)urea]", "values": [{"measurement": "Hsp90 client protein levels", "setting": "[1]; A549, 12 h, low (half IC50) and high (five-times IC50) concentrations", "result": "unchanged"}, {"measurement": "p-Akt and total Akt levels", "setting": "[5]", "result": "unaffected"}, {"measurement": "EGFR and C-Raf levels", "setting": "[2]; [11]", "result": "remained constant"}, {"measurement": "Total MEK and ERK levels", "setting": "[2]; [11]", "result": "remained constant"}, {"measurement": "p-MEK levels", "setting": "[2]; A549, 750 nM, 12 h", "result": "undetectable"}, {"measurement": "p-MEK and p-ERK levels", "setting": "[2]; A549, 12 h, high concentration (five-times IC50, 750 nM)", "result": "significantly lower levels"}, {"measurement": "p-MEK and p-ERK levels", "setting": "[2]; A549, 12 h, low concentration (half IC50, 70nM)", "result": "little effect"}, {"measurement": "p-MEK and p-ERK levels", "setting": "[2]; A549, 24 h, 750 nM", "result": "only slightly increased compared to 12 hours"}, {"measurement": "Inhibition of firefly luciferase re-maturation", "setting": "[6]", "result": "does not inhibit"}, {"measurement": "Dimerization of wild type B-Raf and c-Raf (co-immunoprecipitation)", "setting": "[7]", "result": "does not result in dimerization"}, {"measurement": "Her3 and wild-type B-Raf levels", "setting": "[4]; A549, 24 h, five-times IC50", "result": "comparable to vehicle"}, {"measurement": "IC50 of 2 relative to IC50 of TAK-632", "setting": "[8]", "result": "one tenth"}, {"measurement": "Hsp90 client protein levels", "setting": "[9]; low (half IC50) and high (five-times IC50) concentrations", "result": "unchanged"}]}, {"smiles": "Cc1c(OC2CCN(C)CC2)ccc2cc(NC(=O)Nc3ccccc3)c(=O)oc12", "note": "[Compound 1, 1-(8-methyl-7-((1-methylpiperidin-4-yl)oxy)-2-oxo-2H-chromen-3-yl)-3-phenylurea]", "values": [{"measurement": "Hsp90 client levels (EGFR, Her2, C-Raf)", "setting": "[1]; A549, 12 h, high concentration (five-times IC50), vs vehicle", "result": "decreased levels"}, {"measurement": "Hsp90 levels", "setting": "[1]; A549, 12 h, low and high concentrations", "result": "comparable to vehicle"}, {"measurement": "Hsp90 client levels (EGFR, Her2, C-Raf)", "setting": "[9]; high concentration (five-times IC50), vs vehicle", "result": "decreased levels"}, {"measurement": "Hsp90 levels", "setting": "[9]; low and high concentrations", "result": "comparable to vehicle"}]}, {"smiles": "Cc1c(OC2CCN(C)CC2)ccc2cc(NC(=O)Nc3cccc(-c4ccccc4)c3)c(=O)oc12", "note": "[Compound 3, 1-([1,1′-biphenyl]-3-yl)-3-(8-methyl-7-((1-methylpiperidin-4-yl)oxy)-2-oxo-2H-chromen-3-yl)urea]", "values": [{"measurement": "Hsp90-dependent client protein levels", "setting": "[1]; A549, 24 h, five-times IC50", "result": "decreased levels"}, {"measurement": "Hsp90 levels", "setting": "[1]; A549, 24 h, five-times IC50", "result": "constant levels"}]}, {"smiles": "CNC(=O)c1cc(Oc2ccc(NC(=O)Nc3ccc(Cl)c(C(F)(F)F)c3)cc2)ccn1", "note": "[sorafenib]", "values": [{"measurement": "Her3 levels", "setting": "[4]; A549, sorafenib at five-times the reported IC50 (14 μM), 12 and 24 h", "result": "time-dependent increase"}]}, {"smiles": "COC1=C2C[C@@H](C)C[C@H](OC)[C@H](O)[C@@H](C)/C=C(\\C)[C@H](OC(N)=O)[C@@H](OC)/C=C\\C=C(/C)C(=O)NC(=CC1=O)C2=O", "note": "[geldanamycin (GDA), geldanamycin]", "values": [{"measurement": "Hsp90 client levels", "setting": "[10]", "result": "decreased client levels"}, {"measurement": "Cellular levels of Hsp90", "setting": "[10]; at concentrations that decreased clients", "result": "increased cellular levels of Hsp90"}]}, {"smiles": "CCCS(=O)(=O)Nc1ccc(F)c(C(=O)c2c[nH]c3ncc(-c4ccc(Cl)cc4)cc23)c1F", "note": "[vemurafenib]", "values": [{"measurement": "Activity against the A549 cell line", "setting": "[3]; A549 expresses only wild-type B-Raf", "result": "relatively inactive"}, {"measurement": "Her3 and wild-type B-Raf levels, control compounds", "setting": "[4]", "result": "little effect"}]}, {"smiles": "COc1cccc(-c2cccc(NC(=O)Nc3cc4ccc(OC5CCN(C)CC5)c(C)c4oc3=O)c2)c1", "note": "[Compound 5, 1-(3′-methoxy-[1,1′-biphenyl]-3-yl)-3-(8-methyl-7-((1-methylpiperidin-4-yl)oxy)-2-oxo-2H-chromen-3-yl)urea]", "values": [{"measurement": "Hsp90 client levels", "setting": "[1]; five-times IC50", "result": "did not result in decreased client levels"}, {"measurement": "p-MEK levels", "setting": "[2]; A549, 12 and 24 h, five-times IC50", "result": "unchanged"}, {"measurement": "p-ERK levels", "setting": "[2]; A549, 12 h, five-times IC50", "result": "decreased"}, {"measurement": "p-ERK levels", "setting": "[2]; A549, 24 h, five-times IC50", "result": "comparable to vehicle"}, {"measurement": "p-MEK and p-ERK levels", "setting": "[2]; A549, 24 h, five-times IC50", "result": "reestablished"}]}]}
